Screening data as filed in PubChem BioAssay.
ANO1 block: mouse TMEM16A channel inhibition, primary screen | HEK293 TMEM16A/YFP iodide influx fluorescence, ionomycin | 310,000 tested, 1.2% active | normalized B-score (activity score, 25-100; higher = stronger inhibition) at 10 µM;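 active = ratio plate-corrected score three or more library SD toward inhibition, starting fluorescence score within five deviations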;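 note: score derived from kinetic fluorescence span divided by baseline fluorescence per well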
CRFR2-BP antag: CRF-BP/CRF-R2 complex antagonism | HEK293 CRF-R2/CRF-BP, CRF-induced calcium fluorescence | inhibition, % at 11.8 µM | 350,000 tested, 0.59% active;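 active = inhibition of the ligand-induced calcium signal above about 50% at the single tested concentration, limit read from the data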
TAAR1 antag: antagonists of human TAAR1. 360,000 tested, 1.5% active. Q96RJ0. CHO RD-HGA16 TAAR1, Fluo-8 calcium fluorescence, antagonist. inhibition, % at 3 µM;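 active = inhibition above a per-plate cutoff, the mean inhibition of test compounds on that plate plus 3 SD, cut at about 49% in these data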;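 note: 0% = DMSO plus EC80 beta-PEA response and 100% = DMSO alone without agonist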
Target sequence (Q96RJ0 whole entry, looked up): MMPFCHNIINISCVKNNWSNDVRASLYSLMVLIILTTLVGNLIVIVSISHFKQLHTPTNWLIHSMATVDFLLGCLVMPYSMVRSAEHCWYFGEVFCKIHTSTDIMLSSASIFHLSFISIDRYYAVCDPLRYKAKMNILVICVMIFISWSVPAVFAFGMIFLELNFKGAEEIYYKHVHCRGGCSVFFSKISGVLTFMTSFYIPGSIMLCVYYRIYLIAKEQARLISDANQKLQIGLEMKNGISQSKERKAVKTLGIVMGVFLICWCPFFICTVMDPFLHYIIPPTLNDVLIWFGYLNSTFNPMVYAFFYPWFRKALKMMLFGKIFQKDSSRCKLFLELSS
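Material: RD-HGA16 CHO cells with stable hTAAR1 and Gα16; Dosing: single nominal final test compound concentration of 3 µM; Schedule: seeding 17-24 h prior, 75-min 37 °C, 30-min RT dye loading; Detection: kinetic Fluo-8 calcium fluorescence measurement; Measure: % inhibition from peak post-agonist over basal fluorescence ratio; Benchmarks: vehicle and agonist controls.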
CRFBP-R2 agonist: agonists of human CRF-binding protein/CRF-R2 receptor complex | HEK293 CRF-R2/CRF-BP, calcium dye fluorescence (FLIPR); percent of saturating CRF peptide response | 350,000 tested, 0.46% active | activation, % at 13.2 µM;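 active = activation of at least 50%, plus an integration ratio under a set limit after plate pattern correction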;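 note: plate controls were neutral control wells without compound for no effect and CRF at EC100 for full effect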
TAAR1 ag: agonists of human TAAR1; CHO RD-HGA16 TAAR1, Fluo-8 calcium fluorescence; vehicle wells 0%, saturating PEA agonist 100%; activation, % at 3 µM; 360,000 tested, 0.99% active; AID 624467;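 active = activation above the mean activation of all test compounds in the run plus 3 SD, cut at about 38% in these data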
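Signal – calcium-sensitive Fluo-8 signal, excitation 470-495, emission 515-575 nm · System – RD-HGA16 (CHO) cells co-expressing Gα16 and hTAAR1 · Incubation – 17-24 h seeding, 75 min 37 °C dye, 30 min RT · Compound dosing – 3 µM single concentration · Repeats – no replicates (n 1)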
ANO1 activ: mouse TMEM16A channel activation, primary screen; HEK293 TMEM16A/YFP-H148Q/I152L, iodide quench fluorescence; hits give low values; AID 623877; B-score at 10 µM; 340,000 tested, 0.3% active;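 active = fluorescence-ratio B-score plate-corrected deviation score at least 3 library SD below zero, with starting fluorescence score within 5 deviations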;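 note: channel opened by trigger with iodide after compound preincubation; score built on the fluorescence ratio of max minus min over baseline; more negative score means more quench and so TMEM16A activation or potentiation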
An asterisk follows results filed as active; i = inactive; . = not tested or not shown. Shown are actives, neighbours in structure and some others; about 3.9% of the full set was active somewhere.

SMILES	ANO1 block	CRFR2-BP antag	TAAR1 antag	CRFBP-R2 agonist	TAAR1 ag	ANO1 activ
CC(=O)c1ccc(NC(=O)CSc2ccc(-c3ccc4c(c3)OCO4)nn2)cc1	i	122*	8	0	-1	i
COc1ccccc1CNC(=O)Nc1nc(C(N)C(C)C)cs1 (stereo not given)	.	.	2	.	2	.
CCc1ccc(NC(=O)c2ccc3c(=O)n4c(nc3c2)CCCCC4)cc1	i	1	13	-2	-1	i
O=C(OCc1ccc2c(c1)OCO2)c1cccc(S(=O)(=O)N2CCCCC2)c1	i	-10	5	1	6	i
Cn1c(=O)c2ccccc2n(Cc2ccccc2Cl)c1=O	i	37	-6	-1	10	i
CCCN(CCC)S(=O)(=O)c1ccc2c(c1)CCCN2C(C)=O	i	-3	1	0	1	i
CC1=NOC(=O)/C1=C/c1ccc(-c2ccc(Cl)cc2)o1	i	.	.	.	.	i
O=C(Cc1ccccc1)Nc1nc(-c2cccs2)cs1	i	19	19	2	3	i
CCN(C(=O)CSc1nc(C)nc2sc(C)c(C)c12)c1ccc(F)cc1	.	-23	-1	1	3	-41*
COc1cc(CC(=O)NCC2CCCCC2)cc(OC)c1OC	i	12	-9	0	0	i
COCCN1C(=O)/C(=C/c2ccc(N3CCCC3)cc2C)SC1=S	i	-263	51*	182*	34	i
CCOc1ccccc1N1CCN(C(=O)C2CSC3(C)CCC(=O)N23)CC1 (stereo not given)	.	72*	-25	-1	6	i
Cc1nc(C(=O)NCCO)cc2c1[nH]c1ccccc12	i	19	-1	-2	0	i
COc1ccc(-c2sc(Nc3ccccc3)n[n+]2-c2ccc(F)cc2)c(C)c1C	i	-4	23	0	19	-5*
CCOc1ccc(NC(=O)CN(C)C(=O)c2cc(C)nc3ccccc23)cc1OCC	.	-3	10	-1	2	i
O=C(NNC1=C(C(=O)C(F)(F)F)CCC1)c1ccccc1O	100*	-15	21	-1	4	i
CC#CCCCC(=O)Nc1ccccc1C(=O)O	i	63*	-1	0	1	i
CC(C)C(c1nnnn1Cc1ccccc1)N(Cc1ccco1)Cc1cccs1 (stereo not given)	i	18	26	3	5	-14*
CN(Cc1ccc(Cl)cc1)C(c1cc2ccccc2o1)c1nnnn1C(C)(C)C (stereo not given)	.	.	11	.	5	.
COc1ccc(NC(=O)/C(Cl)=C(/Cl)S(=O)Cc2ccc(Cl)cc2)cn1 (stereo not given)	.	-53	52*	88*	5	i
Cc1ccc(NC(=O)C2CCN(c3ncnc4sc(C)c(C)c34)CC2)cc1S(=O)(=O)N(C)C	i	10	34	0	7	i
CCOC(=O)C1CCCN(C(=O)COc2ccccc2O)C1 (stereo not given)	i	-4	31	-1	43*	i
COc1cccc(CNC(=O)COC(=O)CCCNC(=O)c2ccc(Cl)cc2)c1	i	9	-39	-1	1	i
O=C(O)c1cnc(-c2ccccc2)nc1Sc1ccc(Cl)cc1	i	55*	-6	-3	7	i
CC(C)(C)[C@H]1COC(=O)[C@H](NC(=O)OCC2c3ccccc3-c3ccccc32)C/C=C\C[C@@H](CC(=O)N(CCO)Cc2ccccc2)C(=O)N1	.	3	51*	-2	19	i
SMILES	ANO1 block	CRFR2-BP antag	TAAR1 antag	CRFBP-R2 agonist	TAAR1 ag	ANO1 activ
COc1ccc(C2CCCN2C(=O)Nc2ccc(C)c(C)c2)cc1OC (stereo not given)	i	80*	-8	-1	-1	i
CC(C)(C)[C@@H]1COC(=O)[C@H](Cc2ccc(F)cc2)CC/C=C\C[C@H](CC(=O)N(CCO)Cc2ccccc2)C(=O)N1	.	-9	56*	0	36	i
O=C(Nc1ccc(Cl)cc1)Nc1ccc(Cl)c(Cl)c1	.	22	66*	11	18	.
CCOc1ccc(NC(=O)COc2ccc3c(c2)CCC3)cc1OC	.	3	-4	-2	-2	i
Cn1c(CNc2cccc(Cl)c2)nnc1SCC#N	i	18	-11	0	2	i
O=C(ON=C1CCN(c2ccc([N+](=O)[O-])cc2)CC1)c1ccccc1	i	64*	2	-2	16	i
Cc1c(-n2cc(C(=O)c3ccccc3O)cc(C#N)c2=O)c(=O)n(-c2ccccc2)n1C	i	23	4	139*	15	i
COc1ccc(-c2cc(C(=O)N/N=C/c3cccnc3)c3ccccc3n2)cc1	i	-5	11	-1	6	i
Cc1cc(NC(=O)c2ccc(S(=O)(=O)N3CCOCC3)cc2)nc2c1c(=O)oc1ccccc12	i	.	-11	.	16	.
O=C(Nc1ccc2c(c1)OCCO2)C1c2ccccc2OCC(=O)N1CC(F)(F)F (stereo not given)	.	.	-4	.	5	.
COc1cc(=O)n(C)c2ccccc12	i	12	-21	-2	3	i
Cc1nnc(SCC(=O)Nc2ccc(N3CCN(S(C)(=O)=O)CC3)cc2)o1	i	4	-5	1	3	i
CCN(CC(=O)Nc1ccccc1C(F)(F)F)C(=O)Cc1ccccc1	i	2	4	-1	-1	i
Cc1nccc(-c2cccc(NC(=O)Nc3ccc(Cl)cc3)c2)n1	i	12	44	5	22	i
CC(C)(C)S(=O)N1Cc2cc(C(=O)NCC(F)(F)F)nc(-c3cccc(-c4cccc(F)c4)c3)c2[C@@H]1CCO (stereo not given in full)	.	.	51*	.	15	.
Cc1ccnc(SCCn2c(N3CCN(c4ccccc4)CC3)nc3c2c(=O)[nH]c(=O)n3C)n1	i	-7	51*	-2	12	i
CCN(CC(=O)Nc1c(F)cccc1F)C(=O)Cn1[nH]c(=O)c2ccccc2c1=O	.	2	-16	3	1	i
CC(=O)Nc1cc(NC(C)=O)cc(C(=O)OC(C)C(=O)Nc2ccc(S(=O)(=O)N3CCCC3)cc2)c1 (stereo not given)	i	0	3	-1	1	i
CC1CC(C)CN(C(=O)COC(=O)COc2ccccc2C#N)C1 (stereo not given)	.	5	-9	0	9	i
COc1cc(SC#N)ccc1N=Cc1c(C)[nH]n(-c2ccc(C)c(C)c2)c1=O	i	-82	87*	46	-1	-13*
CC(SC1=Nc2ccccc2C2CC=NN12)C(=O)NC1(C#N)CCCCC1 (stereo not given)	i	22	-6	0	1	i
